Experiments:
Rattus norvegicus [1] = assay: In vivo biodistribution in rats after an intravenous injection at 15 min was determined in kidney; Expressed as percent dose/organ; format: ADME, organism-based; details: 0.25 h
Summary of the method: (§1)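 [125I]FISCH in 0.2 mL saline was injected into the femoral vein of male Sprague-Dawley rats (225-300 g) under halothane. Rats were killed by cardiac excision at set times. Organs were weighed and gamma-counted against diluted aliquots of the dose. Blood and muscle totals assume 7% and 40% of body weight. Results are averages of six rats ± SD.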

Rattus norvegicus [2] = assay: In vivo biodistribution in rats after an intravenous injection at 15 min was determined in lung; Expressed as percent dose/organ; format: ADME, organism-based; details: 0.25 h; summary of the method: as §1
Rattus norvegicus [3] = assay: In vivo biodistribution in rats after an intravenous injection at 60 min was determined in kidney; Expressed as percent dose/organ; format: ADME, organism-based; details: 1 h; summary of the method: as §1
Rattus norvegicus [4] = assay: In vivo biodistribution in rats after an intravenous injection at 60 min was determined in thyroid; Expressed as percent dose/organ; format: ADME, organism-based, Thyroid gland; details: 1 h; summary of the method: as §1
Rattus norvegicus [5] = assay: In vivo biodistribution in rats after an intravenous injection at 60 min was determined in spleen; Expressed as percent dose/organ; format: ADME, organism-based; details: 1 h; summary of the method: as §1
Rattus norvegicus [6] = assay: In vivo biodistribution in rats after an intravenous injection at 15 min was determined in blood; Expressed as percent dose/organ; format: ADME, organism-based; details: 0.25 h; summary of the method: as §1
Rattus norvegicus [7] = assay: In vivo biodistribution in rats after an intravenous injection at 2 min was determined in liver; Expressed as percent dose/organ; format: ADME, organism-based; summary of the method: as §1
Rattus norvegicus [8] = assay: In vivo biodistribution in rats after an intravenous injection at 15 min was determined in heart; Expressed as percent dose/organ; format: ADME, organism-based; details: 0.25 h; summary of the method: as §1
Rattus norvegicus [9] = assay: In vivo biodistribution in rats after an intravenous injection at 60 min was determined in heart; Expressed as percent dose/organ; format: ADME, organism-based; details: 1 h; summary of the method: as §1
D(1A) dopamine receptor [10] = molecular target: T1, D(1A) dopamine receptor (Rattus norvegicus, UniProt P18901); assay: In vitro binding affinity to the rat striatal homogenate
Summary of the method: (§2)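 Saturation binding of [125I]FISCH to male Sprague-Dawley rat (200-250 g) striatal membranes. Tissue homogenized in ice-cold 50 mM Tris-HCl pH 7.4, pelleted twice at 20000g. Assay buffer 50 mM Tris pH 7.4, 120 mM NaCl, 5 mM KCl, 2 mM CaCl2, 1 mM MgCl2, with 40-60 μg protein. Incubated 20 min at 37 °C with stirring, then filtered through protamine-treated GF/B filters. Specific binding gives […].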

Rattus norvegicus [11] = organism: Rattus norvegicus; assay: Selectivity ratio for biodistribution in brain and blood of rats after 2 minutes; Expressed as percent dose/gram ratio; format: ADME, organism-based
Summary of the method: (§3)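 After femoral iv injection of [125I]FISCH in saline into halothane-anesthetized male Sprague-Dawley rats, tissues were weighed and gamma-counted. Percent dose/gram was calculated against the diluted injected dose, and the ratio was taken from the percent dose/gram values.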

Rattus norvegicus [12] = assay: In vivo biodistribution in rats after an intravenous injection at 15 min was determined in muscle; Expressed as percent dose/organ; format: ADME, organism-based, Muscle tissue; details: 0.25 h; summary of the method: as §1
Rattus norvegicus [13] = assay: In vivo biodistribution in rats after an intravenous injection at 2 min was determined in muscle; Expressed as percent dose/organ; format: ADME, organism-based, Muscle tissue; summary of the method: as §1
Rattus norvegicus [14] = assay: In vivo biodistribution in rats after an intravenous injection at 60 min was determined in brain; Expressed as percent dose/organ; format: ADME, organism-based; details: 1 h; summary of the method: as §1
Rattus norvegicus [15] = assay: In vivo biodistribution in rats after an intravenous injection at 15 min was determined in skin; Expressed as percent dose/organ; format: ADME, organism-based; details: 0.25 h; summary of the method: as §1
Rattus norvegicus [16] = assay: In vivo biodistribution in rats after an intravenous injection at 15 min was determined in brain; Expressed as percent dose/organ; format: ADME, organism-based; details: 0.25 h; summary of the method: as §1
Rattus norvegicus [17] = assay: In vivo biodistribution in rats after an intravenous injection at 15 min was determined in liver; Expressed as percent dose/organ; format: ADME, organism-based; details: 0.25 h; summary of the method: as §1
Rattus norvegicus [18] = assay: In vivo biodistribution in rats after an intravenous injection at 60 min was determined in blood; Expressed as percent dose/organ; format: ADME, organism-based; details: 1 h; summary of the method: as §1
Rattus norvegicus [19] = assay: In vivo biodistribution in rats after an intravenous injection at 2 min was determined in heart; Expressed as percent dose/organ; format: ADME, organism-based; summary of the method: as §1
Rattus norvegicus [20] = assay: In vivo biodistribution in rats after an intravenous injection at 60 min was determined in muscle; Expressed as percent dose/organ; format: ADME, organism-based, Muscle tissue; details: 1 h; summary of the method: as §1
Rattus norvegicus [21] = assay: In vivo biodistribution in rats after an intravenous injection at 60 min was determined in lung; Expressed as percent dose/organ; format: ADME, organism-based; details: 1 h; summary of the method: as §1
Rattus norvegicus [22] = assay: In vivo biodistribution in rats after an intravenous injection at 15 min was determined in thyroid; Expressed as percent dose/organ; format: ADME, organism-based, Thyroid gland; details: 0.25 h; summary of the method: as §1
Rattus norvegicus [23] = organism: Rattus norvegicus; assay: Selectivity ratio for biodistribution in brain and blood of rats after 15 minutes; Expressed as percent dose/gram ratio; format: ADME, organism-based; details: 0.25 h; summary of the method: as §3
Rattus norvegicus [24] = assay: In vivo biodistribution in rats after an intravenous injection at 2 min was determined in brain; Expressed as percent dose/organ; format: ADME, organism-based; summary of the method: as §1
Rattus norvegicus [25] = assay: In vivo biodistribution in rats after an intravenous injection at 2 min was determined in spleen; Expressed as percent dose/organ; format: ADME, organism-based; summary of the method: as §1
Rattus norvegicus [26] = assay: In vivo biodistribution in rats after an intravenous injection at 2 min was determined in blood; Expressed as percent dose/organ; format: ADME, organism-based; summary of the method: as §1
Rattus norvegicus [27] = assay: In vivo biodistribution in rats after an intravenous injection at 2 min was determined in skin; Expressed as percent dose/organ; format: ADME, organism-based; summary of the method: as §1
Rattus norvegicus [28] = assay: In vivo biodistribution in rats after an intravenous injection at 2 min was determined in kidney; Expressed as percent dose/organ; format: ADME, organism-based; summary of the method: as §1
Rattus norvegicus [29] = assay: In vivo biodistribution in rats after an intravenous injection at 60 min was determined in liver; Expressed as percent dose/organ; format: ADME, organism-based; details: 1 h; summary of the method: as §1
Rattus norvegicus [30] = organism: Rattus norvegicus; assay: Selectivity ratio for biodistribution in brain and blood of rats after 60 minutes; Expressed as percent dose/gram ratio; format: ADME, organism-based; details: 1 h; summary of the method: as §3
Rattus norvegicus [31] = assay: In vivo biodistribution in rats after an intravenous injection at 2 min was determined in thyroid; Expressed as percent dose/organ; format: ADME, organism-based, Thyroid gland; summary of the method: as §1
Rattus norvegicus [32] = assay: In vivo biodistribution in rats after an intravenous injection at 15 min was determined in spleen; Expressed as percent dose/organ; format: ADME, organism-based; details: 0.25 h; summary of the method: as §1
Rattus norvegicus [33] = assay: In vivo biodistribution in rats after an intravenous injection at 2 min was determined in lung; Expressed as percent dose/organ; format: ADME, organism-based; summary of the method: as §1
Rattus norvegicus [34] = assay: In vivo biodistribution in rats after an intravenous injection at 60 min was determined in skin; Expressed as percent dose/organ; format: ADME, organism-based; details: 1 h; summary of the method: as §1
D(1A) dopamine receptor [35] = molecular target: T1, D(1A) dopamine receptor; assay: (§4) In vitro binding affinity to the rat striatal homogenate.
Rattus norvegicus [36] = organism: Rattus norvegicus; assay: as §4; summary of the method: as §2
D(1A) dopamine receptor [37] = molecular target: T1, D(1A) dopamine receptor; assay: In vitro binding affinity towards Dopamine receptor D1 by displacing [125I]FISCH radioligand in rat striatal homogenate
Summary of the method: (§5)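 Assay buffer 50 mM Tris pH 7.4 with NaCl, KCl, CaCl2 and MgCl2, 40-60 μg protein. Incubated 20 min at 37 °C with stirring, then vacuum-filtered on GF/B filters pretreated with 0.2% protamine sulfate and washed with cold Tris.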

D(1A) dopamine receptor [38] = molecular target: T1, D(1A) dopamine receptor; assay: In vitro binding affinity towards dDopamine receptor D1 by displacing [125I]FISCH radioligand in rat striatal homogenate
Summary of the method: as §5, with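 “Competition against 0.15-0.30 nM [125I]FISCH on rat striatal membranes, each competitor at 7-11 concentrations. Assay” for “Assay”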

T1 sequence (P18901 whole entry): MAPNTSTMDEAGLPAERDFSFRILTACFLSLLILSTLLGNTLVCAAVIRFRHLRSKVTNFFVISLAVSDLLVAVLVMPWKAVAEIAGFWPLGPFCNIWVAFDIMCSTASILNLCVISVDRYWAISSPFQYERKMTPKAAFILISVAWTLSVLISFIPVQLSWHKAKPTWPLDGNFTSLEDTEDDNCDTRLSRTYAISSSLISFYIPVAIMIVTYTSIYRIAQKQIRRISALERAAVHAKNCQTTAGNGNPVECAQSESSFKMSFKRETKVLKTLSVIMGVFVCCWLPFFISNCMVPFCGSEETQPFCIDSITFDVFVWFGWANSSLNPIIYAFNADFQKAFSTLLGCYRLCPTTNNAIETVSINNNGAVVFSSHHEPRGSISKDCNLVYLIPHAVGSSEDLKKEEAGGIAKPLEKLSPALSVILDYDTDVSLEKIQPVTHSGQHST

For `CN1CCc2cc(Cl)c(O)cc2C(c2ccc([125I])cc2)C1` (stereo not given), the Biodistribution (Rattus norvegicus [1]) was 2.09%, the Biodistribution (Rattus norvegicus [2]) was 2.73% and the Biodistribution (Rattus norvegicus [3]) was 1.31%. It also gave a Biodistribution (Rattus norvegicus [4]) of 0.04%, a Biodistribution (Rattus norvegicus [5]) of 0.67% and a Biodistribution (Rattus norvegicus [6]) of 2.28%. It also gave a Biodistribution (Rattus norvegicus [7]) of 17.1%, a Biodistribution (Rattus norvegicus [8]) of 0.38% and a Biodistribution (Rattus norvegicus [9]) of 0.18%. It also gave a Kd (D(1A) dopamine receptor [10]) of 1.43 nM, a Ratio (Rattus norvegicus [11]) of 7.35% and a Biodistribution (Rattus norvegicus [12]) of 34.22%. The Biodistribution (Rattus norvegicus [13]) was 35.68%, the Biodistribution (Rattus norvegicus [14]) was 0.55% and the Biodistribution (Rattus norvegicus [15]) was 9.62%. It also gave a Biodistribution (Rattus norvegicus [16]) of 1.4%, a Biodistribution (Rattus norvegicus [17]) of 14.72% and a Biodistribution (Rattus norvegicus [18]) of 1.83%. It also gave a Biodistribution (Rattus norvegicus [19]) of 1.97%, a Biodistribution (Rattus norvegicus [20]) of 19.07% and a Biodistribution (Rattus norvegicus [21]) of 1.47%. The Biodistribution (Rattus norvegicus [22]) was 0.06%, the Ratio (Rattus norvegicus [23]) was 6.19% and the Biodistribution (Rattus norvegicus [24]) was 2.27%. The Biodistribution (Rattus norvegicus [25]) was 2.79%, the Biodistribution (Rattus norvegicus [26]) was 3.46% and the Biodistribution (Rattus norvegicus [27]) was 7.43%. It also gave a Biodistribution (Rattus norvegicus [28]) of 5.98%, a Biodistribution (Rattus norvegicus [29]) of 12.32% and a Ratio (Rattus norvegicus [30]) of 3.08%. The Biodistribution (Rattus norvegicus [31]) was 0.11%, the Biodistribution (Rattus norvegicus [32]) was 0.56% and the Biodistribution (Rattus norvegicus [33]) was 8.55%. The Biodistribution (Rattus norvegicus [34]) was 9.25%.
`CN1CCc2ccc(O)cc2[C@@H](c2ccccc2)C1` was tested, and the Kd (D(1A) dopamine receptor [35]) was 197 nM.
`CN1CCc2cc(I)c(O)cc2[C@@H](c2ccccc2)C1` (racemic) gave a Kd (Rattus norvegicus [36]) of 0.7 nM and a Ki (D(1A) dopamine receptor [37]) of 13.4 nM.
Compound `CN1CCc2cc(Cl)c(O)cc2C(c2ccc(I)cc2)C1` (racemic) has a Ki (D(1A) dopamine receptor [37]) of 1.71 nM.
In the case of `O=C(c1ccc(F)cc1)C1CCN(CCn2c(=O)[nH]c3ccccc3c2=O)CC1` [KETANSERIN], the Ki (D(1A) dopamine receptor [38]) is reported as greater than 3000 nM.
With `CN1CCc2cc(Cl)c(O)cc2[C@@H](c2ccccc2)C1` [SCH-23390] the Kd (Rattus norvegicus [36]) was 0.36 nM.
